In ChEMBL document CHEMBL1142515, “Synthesis and evaluation of structurally constrained quinazolinone derivatives as potent and selective histamine H3 receptor inverse agonists” (J Med Chem, 2008):

Columns and labels:
[1] = molecular target: Voltage-gated inwardly rectifying potassium channel KCNH2 (Homo sapiens, UniProt Q12809); test: Antagonist activity at human ERG in HEK293 cells assessed as inhibition of [35S]N-[(4R)-1'-[(2R)-6-cyano-1,2,3,4-tetrahydro-2-naphthalenyl]-3,4-dihydro-4-hydroxyspiro[2H-1-benzopyran-2,4'-piperidin]-6-yl]methanesulfonamide binding
Chain of Voltage-gated inwardly rectifying potassium channel KCNH2 (Q12809 whole entry): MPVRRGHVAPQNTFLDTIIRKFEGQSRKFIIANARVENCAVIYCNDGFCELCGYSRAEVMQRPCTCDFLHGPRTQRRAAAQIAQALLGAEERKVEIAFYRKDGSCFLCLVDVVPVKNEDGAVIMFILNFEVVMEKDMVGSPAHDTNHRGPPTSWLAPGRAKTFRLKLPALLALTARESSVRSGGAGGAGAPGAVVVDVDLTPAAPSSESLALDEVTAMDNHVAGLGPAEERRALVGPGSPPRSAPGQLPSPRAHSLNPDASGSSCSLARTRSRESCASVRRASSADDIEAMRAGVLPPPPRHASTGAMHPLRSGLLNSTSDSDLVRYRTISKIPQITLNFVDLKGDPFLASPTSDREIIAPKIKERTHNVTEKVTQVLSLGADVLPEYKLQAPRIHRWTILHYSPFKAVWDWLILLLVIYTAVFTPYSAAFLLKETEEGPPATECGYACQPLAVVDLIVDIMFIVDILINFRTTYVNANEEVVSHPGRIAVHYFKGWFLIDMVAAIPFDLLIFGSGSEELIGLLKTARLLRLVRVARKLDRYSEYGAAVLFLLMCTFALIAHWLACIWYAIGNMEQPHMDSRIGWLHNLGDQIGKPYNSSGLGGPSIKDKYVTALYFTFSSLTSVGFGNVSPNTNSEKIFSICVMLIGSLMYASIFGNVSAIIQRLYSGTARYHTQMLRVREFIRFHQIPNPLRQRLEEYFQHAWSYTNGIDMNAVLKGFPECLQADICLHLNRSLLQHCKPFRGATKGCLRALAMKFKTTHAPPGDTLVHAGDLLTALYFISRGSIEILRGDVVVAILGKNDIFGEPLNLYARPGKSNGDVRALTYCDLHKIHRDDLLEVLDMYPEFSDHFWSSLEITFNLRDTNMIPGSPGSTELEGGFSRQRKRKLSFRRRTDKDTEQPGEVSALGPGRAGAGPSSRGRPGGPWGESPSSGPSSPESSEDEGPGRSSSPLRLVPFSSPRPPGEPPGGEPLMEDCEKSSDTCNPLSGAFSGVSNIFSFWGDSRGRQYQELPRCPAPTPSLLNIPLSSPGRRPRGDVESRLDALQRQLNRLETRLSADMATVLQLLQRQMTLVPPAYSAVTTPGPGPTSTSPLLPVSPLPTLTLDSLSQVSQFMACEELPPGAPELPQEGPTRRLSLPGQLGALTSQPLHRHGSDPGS

Histamine H3 receptor [2] = molecular target: T1, Histamine H3 receptor (Homo sapiens, UniProt Q9Y5N1); test: Antagonist activity at human cloned histamine H3 receptor expressed in CHO-K1 cells assessed as inhibition of R-alpha-methylhistamine-induced [35S]GTPgammaS binding; assay type: functional, cell-based
T1 sequence (Q9Y5N1 whole entry): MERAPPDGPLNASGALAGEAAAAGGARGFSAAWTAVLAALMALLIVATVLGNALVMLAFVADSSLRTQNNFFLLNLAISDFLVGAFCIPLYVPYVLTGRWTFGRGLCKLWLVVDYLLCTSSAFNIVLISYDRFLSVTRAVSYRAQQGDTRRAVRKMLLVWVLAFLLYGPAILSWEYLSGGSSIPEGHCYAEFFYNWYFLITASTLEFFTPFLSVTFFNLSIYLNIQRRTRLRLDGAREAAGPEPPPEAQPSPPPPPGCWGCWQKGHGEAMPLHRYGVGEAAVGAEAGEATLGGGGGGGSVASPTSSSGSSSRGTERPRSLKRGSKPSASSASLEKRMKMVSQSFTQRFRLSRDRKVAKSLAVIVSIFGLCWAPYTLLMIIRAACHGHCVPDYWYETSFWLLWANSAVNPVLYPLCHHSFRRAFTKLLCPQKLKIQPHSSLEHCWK

[3] = Ratio of drug level in cerebrospinal fluid to brain in Sprague-Dawley rat at 10 mg/kg, po after 2 hrs; assay type: ADME, organism-based, CSF/Brain; design: dose 10 mg/kg, route oral; details: in vivo
LLC-PK1 [4] = test: Ratio of permeability from apical to basolateral side over basolateral to apical side in pig LLC-PK1 cells expressing mouse MDR1a; assay type: ADME, cell-based, Sus scrofa
[5] = Cmax in Beagle dog at 0.3 mg/kg, iv and 1 mg/kg, po; assay type: ADME, organism-based, Canis lupus familiaris; details: in vivo
Method in brief: (§1)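 Male SD rats, male Beagle dogs, male rhesus monkeys given single doses iv (PEG400/EtOH/H2O 50/10/40) or po by gavage (0.5% methylcellulose suspension). Rats 1 mg/kg iv and 3 mg/kg po; dogs and monkeys 0.3 mg/kg iv and 1 mg/kg po. Plasma sampled at multiple times up to 24 h, deproteinized with ethanol plus internal standard. Mean of n = 3 animals/dose.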

Canis familiaris [6] = test: AUC (0 to infinity) in Beagle dog at 1 mg/kg, po; assay type: ADME, organism-based, Canis lupus familiaris, Plasma; design: time infinity, dose 1 mg/kg, route oral; details: in vivo; method in brief: as §1
LLC-PK1 [7] = test: Ratio of permeability from apical to basolateral side over basolateral to apical side in pig LLC-PK1 cells expressing human MDR1; assay type: ADME, cell-based, Sus scrofa
Histamine H3 receptor [8] = molecular target: T1, Histamine H3 receptor; test: Displacement of [3H]N-alpha-methylhistamine from human recombinant histamine H3 receptor expressed in CHO-K1 cells; assay type: cell-based
[9] = Plasma clearance in Sprague-Dawley rat at 1 mg/kg, iv; assay type: ADME, organism-based; design: dose 1 mg/kg, route intravenous; method in brief: as §1
[10] = Drug level in Sprague-Dawley rat cerebrospinal fluid at 10 mg/kg, po after 2 hrs; assay type: ADME, organism-based; design: dose 10 mg/kg, route oral; details: read-out: Drug uptake
Method in brief: (§2)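 Male SD rats dosed orally at 10 mg/kg. Plasma, brain and CSF concentrations determined 2 h after dosing. Brain/plasma ratio taken from these levels. Mean of n = 3 animals.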

[11] = Cmax in rhesus monkey at 0.3 mg/kg, iv and 1 mg/kg, po; assay type: ADME, organism-based, Macaca mulatta; details: in vivo; method in brief: as §1
Histamine H3 receptor [12] = molecular target: Histamine H3 receptor (Rattus norvegicus, UniProt Q9QYN8); test: Displacement of [3H]N-alpha-methylhistamine from rat recombinant histamine H3 receptor expressed in HEK293 cells; assay type: cell-based
Chain of Histamine H3 receptor (Rattus norvegicus, UniProt Q9QYN8) (Q9QYN8 whole entry): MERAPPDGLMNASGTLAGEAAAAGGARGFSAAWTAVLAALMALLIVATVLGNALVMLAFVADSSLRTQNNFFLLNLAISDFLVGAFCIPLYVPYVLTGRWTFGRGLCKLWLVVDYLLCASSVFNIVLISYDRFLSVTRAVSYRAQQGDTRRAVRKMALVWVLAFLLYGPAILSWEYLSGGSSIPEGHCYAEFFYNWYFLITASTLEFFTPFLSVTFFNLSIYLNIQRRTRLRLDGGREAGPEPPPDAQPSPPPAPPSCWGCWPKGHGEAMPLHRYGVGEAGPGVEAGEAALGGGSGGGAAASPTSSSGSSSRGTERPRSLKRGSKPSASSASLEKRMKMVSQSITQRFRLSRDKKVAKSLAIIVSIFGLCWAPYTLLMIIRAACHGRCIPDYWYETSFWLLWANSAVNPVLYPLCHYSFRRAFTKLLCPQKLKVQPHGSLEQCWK

[13] = Plasma concentration in Sprague-Dawley rat at 10 mg/kg, po after 2 hrs; assay type: ADME, organism-based; design: dose 10 mg/kg, route oral; method in brief: as §2
[14] = Oral bioavailability in Sprague-Dawley rat at 3 mg/kg; assay type: ADME, organism-based; details: in vivo; method in brief: as §1
[15] = AUC (0 to infinity) in Sprague-Dawley rat at 3 mg/kg, po; assay type: ADME, organism-based; design: time infinity, dose 3 mg/kg, route oral; details: plasma; method in brief: as §1
[16] = Ratio of drug level in brain to plasma in Sprague-Dawley rat at 10 mg/kg, po after 2 hrs; assay type: ADME, organism-based; design: dose 10 mg/kg, route oral; details: read-out: BPR; method in brief: as §2
[17] = Cmax in Sprague-Dawley rat at 1 mg/kg, iv and 3 mg/kg, po; assay type: ADME, organism-based; details: in vivo; method in brief: as §1
Brain = test: Drug level in Sprague-Dawley rat brain at 10 mg/kg, po after 2 hrs; assay type: ADME, organism-based; design: dose 10 mg/kg, route oral; details: in vivo; method in brief: as §2
Canis familiaris [18] = test: Oral bioavailability in Beagle dog at 1 mg/kg; assay type: ADME, organism-based, Canis lupus familiaris; details: in vivo; method in brief: as §1
Histamine H3 receptor [19] = molecular target: Histamine H3 receptor (Mus musculus, UniProt P58406); test: Displacement of [3H]N-alpha-methylhistamine from mouse recombinant histamine H3 receptor
Chain of Histamine H3 receptor (Mus musculus, UniProt P58406) (P58406 whole entry): as the sequence (Q9QYN8 whole entry) above, with T15A, A286T, A290G, R387H, I389V counted along it

Rhesus monkey [20] = test: AUC (0 to infinity) in rhesus monkey at 1 mg/kg, po; assay type: ADME, organism-based, Macaca mulatta, Plasma; design: time infinity, dose 1 mg/kg, route oral; details: in vivo; method in brief: as §1
Rhesus monkey [21] = test: Oral bioavailability in rhesus monkey at 1 mg/kg; assay type: ADME, organism-based, Macaca mulatta; details: in vivo; method in brief: as §1

IC50 (Histamine H3 receptor [2]) [nM] | SMILES | IC50 [1] [nM] | further results
1.8 | COc1ccc2c(=O)n(-c3ccc(OC4CCN(C5CCC5)CC4)cc3)c(C)nc2c1 | > 10000 | –
4.2 | COc1cccc2c(=O)n(-c3ccc(OC4CCN(C5CCC5)CC4)cc3)c(C)nc12 | > 10000 | –
1.8 | Cc1nc2cnccc2c(=O)n1-c1ccc(OC2CCN(C3CCC3)CC2)cc1 | > 10000 | –
7 | Cc1nc2ccccc2c(=O)n1-c1ccc(OC2CCCN(C3CCCC3)CC2)cc1 (configuration not stated) | – | –
3.2 | Cc1nc2ccccc2c(=O)n1-c1ccc(OC2CCN(C3CCCC3)CC2)cc1 | > 10000 | –
740 | Cc1nc2ccccc2c(=O)n1-c1ccc(OC2CCN(C)CC2)cc1 | – | –
10 | Cc1nc2ccccc2c(=O)n1-c1ccc(O[C@H]2CC[C@@H](N3CCCC3)CC2)cc1 | – | –
14 | Cc1nc2cccnc2c(=O)n1-c1ccc(OC2CCN(C3CCC3)CC2)cc1 | > 10000 | –
1.2 | Cc1nc2ccc(F)cc2c(=O)n1-c1ccc(OC2CCN(C3CCC3)CC2)cc1 | > 10000 | –
0.91 | Cc1nc2cc(F)c(F)cc2c(=O)n1-c1ccc(OC2CCN(C3CCC3)CC2)cc1 | > 10000 | –
49 | CCN1CCC(Oc2ccc(-n3c(C)nc4ccccc4c3=O)cc2)CC1 | – | –
1.6 | Cc1nc2ncccc2c(=O)n1-c1ccc(OC2CCN(C3CCC3)CC2)cc1 | > 10000 | –
8.6 | Cc1nc2ccccc2c(=O)n1-c1ccc(OC2CCC(N3CCCC3)C2)cc1 (stereo in doubt; 3b) | 10000 | –
2 | Cc1nc2ccncc2c(=O)n1-c1ccc(OC2CCN(C3CCC3)CC2)cc1 | > 10000 | –
3 | Cc1nc2cc(Cl)ccc2c(=O)n1-c1ccc(OC2CCN(C3CCC3)CC2)cc1 | 3900 | –
0.27 | Cc1cccc2nc(C)n(-c3ccc(OC4CCN(C5CCC5)CC4)cc3)c(=O)c12 | > 10000 | Ratio [3]: 0.03; Ratio (LLC-PK1 [4]): 1; Cmax [5]: 1100 nM; AUC (Canis familiaris [6]): 5.6 µM·h; Ratio (LLC-PK1 [7]): 0.9; Ki (Histamine H3 receptor [8]): 1.7 nM; clearance [9]: 25 mL/min/kg; concentration at 2 h [10]: 100 nM; Cmax [11]: 20 nM; Ki (Histamine H3 receptor [12]): 1.8 nM; concentration at 2 h [13]: 1400 nM; bioavailability [14]: 40%; AUC(0-inf) [15]: 2.33 µM·h; Kp at 2 h [16]: 2.3; Cmax [17]: 560 nM; Drug uptake (Brain): 3.2 nmol/g; F (Canis familiaris [18]): 76%; Ki (Histamine H3 receptor [19]): 3.9 nM; AUC (Rhesus monkey [20]): 0.08 µM·h; F (Rhesus monkey [21]): 1%
10 | Cc1nc2ccccc2c(=O)n1-c1ccc(OC2CCCN(C3CCC3)CC2)cc1 (configuration not stated) | 7300 | –
1.2 | COc1cccc2nc(C)n(-c3ccc(OC4CCN(C5CCC5)CC4)cc3)c(=O)c12 | > 10000 | –
